In assay [1] the target is T1, E3 ubiquitin-protein ligase UHRF1 (Homo sapiens, UniProt Q96T88).
T1 sequence (Q96T88 whole entry): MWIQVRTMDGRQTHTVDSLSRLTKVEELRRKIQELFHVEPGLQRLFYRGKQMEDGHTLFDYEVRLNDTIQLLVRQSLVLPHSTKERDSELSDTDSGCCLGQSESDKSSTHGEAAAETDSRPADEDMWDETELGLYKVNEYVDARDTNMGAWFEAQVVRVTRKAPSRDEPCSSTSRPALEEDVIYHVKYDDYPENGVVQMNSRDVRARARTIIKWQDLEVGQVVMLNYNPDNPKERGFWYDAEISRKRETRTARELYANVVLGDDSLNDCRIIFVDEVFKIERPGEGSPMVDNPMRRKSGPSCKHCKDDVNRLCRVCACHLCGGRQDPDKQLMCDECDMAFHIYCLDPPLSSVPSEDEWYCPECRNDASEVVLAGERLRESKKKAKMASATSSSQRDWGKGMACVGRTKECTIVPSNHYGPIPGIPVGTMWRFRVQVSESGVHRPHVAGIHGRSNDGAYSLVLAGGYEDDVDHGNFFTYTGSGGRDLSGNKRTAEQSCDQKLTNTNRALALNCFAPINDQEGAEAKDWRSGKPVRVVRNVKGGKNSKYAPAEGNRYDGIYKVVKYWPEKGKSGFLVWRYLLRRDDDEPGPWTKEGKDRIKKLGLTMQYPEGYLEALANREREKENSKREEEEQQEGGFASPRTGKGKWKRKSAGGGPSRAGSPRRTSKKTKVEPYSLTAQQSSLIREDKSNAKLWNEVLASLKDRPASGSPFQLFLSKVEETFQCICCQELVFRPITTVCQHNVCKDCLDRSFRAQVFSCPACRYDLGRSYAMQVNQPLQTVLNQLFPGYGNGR
The assay is described as follows: Inhibition of UHRF1 (unknown origin) after 30 mins by AlphaScreen assay. In short, it runs like this: (§1)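 AlphaScreen competition with histone peptide. Compounds in 3-fold, 10-point dilutions, top 10 or 30 μM; buffer 20 mM Tris pH 8.0, 25 mM NaCl, 2 mM DTT, 0.05% Tween-20. Protein-peptide mix 30 min RT, then streptavidin donor plus nickel-chelate acceptor beads (GST acceptor beads for GST-tagged PHF23, JARID1A) 30 min RT dark. […] Protein-free His6-biotin peptide counterscreen.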
Background: Alpha assays give light when donor and acceptor beads are brought close together.

Assay [2] has as its target MBT domain-containing protein 1 (Homo sapiens, UniProt Q05BQ5). The assay can be described thus: Inhibition of MBTD1 (unknown origin) after 30 mins by AlphaScreen assay. In short, it runs like this: (§2)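 AlphaScreen competition with histone peptide. Compounds in 3-fold, 10-point dilutions, top 10 or 30 μM; buffer 20 mM Tris pH 8.0, 25 mM NaCl, 2 mM DTT, 0.05% Tween-20. Protein-peptide mix 30 min RT, then streptavidin donor plus nickel-chelate acceptor beads (GST acceptor beads for GST-tagged PHF23, JARID1A) 30 min RT dark. Protein-free His6-biotin peptide counterscreen.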

Assay [3] concerns the target T2, Scm-like with four MBT domains protein 1 (Homo sapiens, UniProt Q9UHJ3).
T2 sequence (Q9UHJ3 whole entry): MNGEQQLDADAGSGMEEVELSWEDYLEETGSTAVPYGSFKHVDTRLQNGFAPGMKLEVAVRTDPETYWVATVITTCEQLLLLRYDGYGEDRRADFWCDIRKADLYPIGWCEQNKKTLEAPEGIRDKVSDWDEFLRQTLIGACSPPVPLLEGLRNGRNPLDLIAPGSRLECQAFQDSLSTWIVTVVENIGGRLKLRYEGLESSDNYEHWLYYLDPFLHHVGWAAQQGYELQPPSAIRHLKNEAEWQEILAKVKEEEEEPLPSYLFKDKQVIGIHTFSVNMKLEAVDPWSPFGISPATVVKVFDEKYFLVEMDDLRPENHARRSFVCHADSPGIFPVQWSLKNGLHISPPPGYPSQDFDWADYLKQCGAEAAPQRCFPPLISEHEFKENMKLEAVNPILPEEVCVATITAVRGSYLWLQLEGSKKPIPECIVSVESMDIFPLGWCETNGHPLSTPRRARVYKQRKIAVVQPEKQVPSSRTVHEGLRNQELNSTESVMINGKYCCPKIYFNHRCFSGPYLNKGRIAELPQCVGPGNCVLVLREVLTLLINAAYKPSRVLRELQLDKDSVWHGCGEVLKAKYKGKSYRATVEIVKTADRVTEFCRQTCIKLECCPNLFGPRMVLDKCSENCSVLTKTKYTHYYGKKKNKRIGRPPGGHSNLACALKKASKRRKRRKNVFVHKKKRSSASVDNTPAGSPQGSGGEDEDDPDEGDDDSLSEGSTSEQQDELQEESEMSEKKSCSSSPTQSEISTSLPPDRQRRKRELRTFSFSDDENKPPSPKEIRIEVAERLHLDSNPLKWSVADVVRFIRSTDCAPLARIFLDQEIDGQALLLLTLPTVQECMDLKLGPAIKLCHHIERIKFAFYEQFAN
The assay is described as follows: Inhibition of SFMBT1 (unknown origin) after 30 mins by AlphaScreen assay. In short, it runs like this:
as §1

The target in assay [4] is T3, Lethal(3)malignant brain tumor-like protein 3 (Homo sapiens, UniProt Q96JM7).
T3 sequence (Q96JM7 whole entry): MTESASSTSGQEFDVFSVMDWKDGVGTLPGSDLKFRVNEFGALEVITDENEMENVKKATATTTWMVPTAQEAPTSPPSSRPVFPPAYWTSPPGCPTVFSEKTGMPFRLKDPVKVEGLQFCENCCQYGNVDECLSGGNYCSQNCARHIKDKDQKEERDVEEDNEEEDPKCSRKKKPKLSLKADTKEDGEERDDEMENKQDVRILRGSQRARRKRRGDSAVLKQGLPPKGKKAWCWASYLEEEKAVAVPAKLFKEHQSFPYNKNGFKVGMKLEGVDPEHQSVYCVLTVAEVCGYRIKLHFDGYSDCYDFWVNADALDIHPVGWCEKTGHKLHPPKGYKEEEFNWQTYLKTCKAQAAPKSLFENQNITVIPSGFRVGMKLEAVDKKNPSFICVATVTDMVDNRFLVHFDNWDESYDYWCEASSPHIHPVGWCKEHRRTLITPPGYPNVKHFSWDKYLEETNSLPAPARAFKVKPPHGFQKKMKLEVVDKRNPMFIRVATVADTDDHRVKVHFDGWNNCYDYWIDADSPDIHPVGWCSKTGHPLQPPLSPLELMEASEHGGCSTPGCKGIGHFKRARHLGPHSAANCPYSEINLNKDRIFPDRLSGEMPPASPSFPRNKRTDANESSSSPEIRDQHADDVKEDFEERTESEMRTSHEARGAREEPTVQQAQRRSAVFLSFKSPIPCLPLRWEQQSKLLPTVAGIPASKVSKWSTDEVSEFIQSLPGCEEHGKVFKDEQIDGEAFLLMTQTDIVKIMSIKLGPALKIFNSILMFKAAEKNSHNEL
The assay is described as follows: Inhibition of L3MBTL3 (unknown origin) after 30 mins by AlphaScreen assay. In short, it runs like this: as §2

These results are taken from ChEMBL document CHEMBL2424619, “Small-molecule ligands of methyl-lysine binding proteins: optimization of selectivity for L3MBTL3” (J Med Chem, 2013).

Sequence of MBT domain-containing protein 1 (Q05BQ5 whole entry, the tested form may be a part): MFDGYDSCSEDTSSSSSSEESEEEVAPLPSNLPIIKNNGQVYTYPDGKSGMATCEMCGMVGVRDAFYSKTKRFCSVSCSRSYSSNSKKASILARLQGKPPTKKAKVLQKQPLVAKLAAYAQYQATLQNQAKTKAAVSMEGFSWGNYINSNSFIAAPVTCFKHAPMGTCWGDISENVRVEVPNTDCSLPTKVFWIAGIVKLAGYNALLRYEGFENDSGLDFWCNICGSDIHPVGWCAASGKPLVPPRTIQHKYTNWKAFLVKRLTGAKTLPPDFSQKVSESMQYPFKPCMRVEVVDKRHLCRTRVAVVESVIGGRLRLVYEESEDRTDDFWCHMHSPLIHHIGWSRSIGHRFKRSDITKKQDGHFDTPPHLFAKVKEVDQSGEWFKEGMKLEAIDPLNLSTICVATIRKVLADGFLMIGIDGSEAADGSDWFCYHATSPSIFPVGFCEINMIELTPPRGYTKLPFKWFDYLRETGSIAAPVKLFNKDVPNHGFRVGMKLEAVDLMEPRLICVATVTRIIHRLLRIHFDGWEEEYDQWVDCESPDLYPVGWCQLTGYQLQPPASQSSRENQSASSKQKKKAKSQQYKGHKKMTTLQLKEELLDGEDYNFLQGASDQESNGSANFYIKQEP

By IC50 is commonly meant the midpoint of a concentration-inhibition curve. For `O=C(c1c(F)c(F)c(C(=O)N2CCC(N3CCCC3)CC2)c(F)c1F)N1CCC(N2CCCC2)CC1`, the IC50 is over 10 µM in assay [1], over 10 µM in assay [2], over 10 µM in assay [3] and 0.21 µM in assay [4].
Consider `O=C(c1ccc(C(=O)N2CCC(N3CCCC3)CC2)cc1)N1CCC(N2CCCCCC2)CC1`, for which the IC50 was over 10 µM in assay [1], 9.7 µM in assay [2], over 10 µM in assay [3] and 0.27 µM in assay [4].
For `CN1CCN2CC(NC(=O)c3ccc(C(=O)N4CCC(N5CCCC5)CC4)cc3)CC2C1` (configuration not stated), the IC50 in assay [1] was over 10 µM; in assay [2], over 10 µM; in assay [3], over 10 µM; in assay [4] it was 4.6 µM.
As to `CCN1Cc2ccc(NC(=O)c3ccc(C(=O)N4CCC(C5CCCN5)CC4)cc3Nc3ccccc3)cc2C1` (configuration not stated), the half-maximal inhibitory concentration (IC50) in assay [1] is over 10 µM; in assay [2], 3.5 µM; in assay [3], over 10 µM; in assay [4], 0.17 µM.
As for `O=C(c1ccc(C(=O)N2CCC(N3CCCC3)CC2)o1)N1CCC(N2CCCC2)CC1`, the IC50 in assay [1] was over 10 µM; in assay [2], over 10 µM; in assay [3], over 10 µM; in assay [4] it was 0.53 µM.
For the molecule `CC(C1CCN(C(=O)c2ccc(C(=O)N3CCC(N4CCCC4)CC3)cc2)CC1)N1CCN(C)CC1` (configuration not stated), the IC50 in assay [1] is over 10 µM; in assay [2], over 10 µM; in assay [3], over 10 µM; in assay [4], 0.3 µM.
In the case of `Nc1cc(C(=O)N2CCC(N3CCCC3)CC2)ccc1C(=O)N1CCC(N2CCCC2)CC1`, the concentration for half-maximal inhibition (IC50) is over 10 µM in assay [1], over 10 µM in assay [2], over 10 µM in assay [3] and 0.23 µM in assay [4].
In the case of `O=C(c1ccccc1C(=O)N1CCC(N2CCCC2)CC1)N1CCC(N2CCCC2)CC1`, the 50% inhibitory concentration (IC50) was over 10 µM in assay [1], over 10 µM in assay [2], over 10 µM in assay [3] and 1.1 µM in assay [4].
For `O=C(c1ccc(C(=O)N2CCC(N3CCCC3)CC2)c(Nc2ccccc2)c1)N1CCC(N2CCCC2)CC1`, the IC50 was over 10 µM in assay [1], 9 µM in assay [2], over 10 µM in assay [3] and 0.064 µM in assay [4].
On to `O=C(c1ccc(C(=O)N2CC3CNCC3C2)cc1)N1CCC(N2CCCC2)CC1` (configuration not stated), for which the IC50 was over 10 µM in assay [1], over 10 µM in assay [2], over 10 µM in assay [3] and 3.1 µM in assay [4].
Consider `O=C(c1ccc(C(=O)N2CCC(C3CCCN3)CC2)cc1)N1CCC(C2CCCN2)CC1` (configuration not stated), for which the IC50 was over 10 µM in assay [1], 4 µM in assay [2], over 10 µM in assay [3] and 0.64 µM in assay [4].
In the case of `CN1CCC(N2CCN(C(=O)c3ccc(C(=O)N4CCC(N5CCCC5)CC4)cc3)CC2)CC1`, the 50% inhibitory concentration (IC50) in assay [1] was over 10 µM; in assay [2] it was over 10 µM; in assay [3] it was over 10 µM; in assay [4] it was 0.83 µM.
As to `CN1CCCC1C1CCN(C(=O)c2ccc(C(=O)N3CCC(C4CCCN4C)CC3)cc2)CC1` (configuration not stated), the concentration for half-maximal inhibition (IC50) in assay [1] was over 10 µM; in assay [2] it was over 10 µM; in assay [3] it was over 10 µM; in assay [4] it was 1.7 µM.
